Entries after “also recorded” stand apart in the source; their conditions may differ.
Tested on: Nrf2 target genes GSTM3, NQO1, or HMOX1 in NCM460D cells
Assay: RT-qPCR of Nrf2 target genes in NCM460D cells
Format: cell-based
Conditions: 24 h incubation at 1, 10 and 100 μM, RT-PCR
Procedure, shortened: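 NCM460D cells exposed to test compound at 1, 10 and 100 μM for 24 h. Positive controls were a reference Keap1-Nrf2 PPI inhibitor (1, 10, 100 μM) and CDDO (10 and 100 nM); 0.1 % DMSO served as the negative control. RNA was quantified, reverse-transcribed to cDNA, and GSTM3, NQO1 and HMOX1 were measured by RT-qPCR, normalized to endogenous GAPDH.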

SMILES	transcriptional induction of Nrf2 target genes NQO1, GSTM3 and HMOX1
Cc1ccc(S(=O)(=O)N(CC(=O)O)c2ccc(N(CC(=O)O)S(=O)(=O)c3ccc(C)cc3)c(OCC(=O)O)c2)cc1 [8g, 2,2′-((2-(Carboxymethoxy)-1,4-phenylene)bis(tosylazanediyl))diacetic acid]	less transcriptional induction; also recorded: relatively low expressions
Cc1ccc(S(=O)(=O)N(CC(=O)O)c2cc(OCC(=O)O)c(N(CC(=O)O)S(=O)(=O)c3ccc(C)cc3)c3ccccc23)cc1 [compound 18, 2,2′-((2-(Carboxymethoxy)naphthalene-1,4-diyl)bis(tosylazanediyl))diacetic acid]	similarly high effects
Cc1ccc(S(=O)(=O)N(CC(=O)O)c2cc(CCC(=O)O)c(N(CC(=O)O)S(=O)(=O)c3ccc(C)cc3)c3ccccc23)cc1 [17b, 2,2′-((2-(2-Carboxyethyl)naphthalene-1,4-diyl)bis(tosylazanediyl))diacetic acid]	similarly high effects
